Rows were chosen to be rich in hits. Some 3.5% of all compounds tested hit in one or more screens of this group.
WT yeast gro inh: growth inhibition of WT yeast, mitochondrial fusion screen; mitochondrial fusion phenotypic screen, WT strain; inhibition, % at 10 µM; 190,000 compounds, 2.1% hits; AID 1362; in the data active means inhibition above about 58%; tested in S. cerevisiae
MEKK2mut PB1 HTS: signal of MEK5 binding to mutant human MEKK2 PB1 domain. bead flow cytometry, Alexa488-MEK5 binding to MEKK2 mutant. percent response, % at 10 µM. 290,000 compounds, 0.35% hits; in the data active means percent response above about 24%, passing the limit was not always enough
MEKK3 PB1 HTS: MEKK3-MEK5 PB1 interaction, increase or decrease. Q99759. bead-based flow cytometry, Alexa488-MEK5 binding to MEKK3; actives lie on both sides; 0 = blocked by unlabeled MEK5, 100 = vehicle. binding response (% of control), % at 10 µM. 290,000 compounds, 1.4% hits. AID 1529;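 active means binding response more than 3 SD above or below the average of its plate-row segment, actives on both sides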;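 further: Alexa488 bead fluorescence after subtracting the streptavidin-only scavenger bead signal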
MEKK2wt PB1 HTS: raises or lowers MEK5 binding to wildtype human MEKK2 PB1 domain | Q9Y2U5 | bead flow cytometry, Alexa488-MEK5 binding to MEKK2 WT; actives lie on both sides | binding response (% of control), % at 10 µM | 290,000 compounds, 1.1% hits | AID 1531; in the data active means binding response below about 67% or above about 130%
ABCB1 inh: blocks JC-1 efflux by human ABCB1 transporter. P08183. CCRF-Adr cells, flow cytometry. inhibition, % at 6.6 µM. 190,000 compounds, 0.067% hits. AID 1326; in the data active means inhibition above about 40%;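 further: higher value means more JC-1 retained so stronger ABCB1 efflux block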
Target sequence (P08183 whole entry, looked up): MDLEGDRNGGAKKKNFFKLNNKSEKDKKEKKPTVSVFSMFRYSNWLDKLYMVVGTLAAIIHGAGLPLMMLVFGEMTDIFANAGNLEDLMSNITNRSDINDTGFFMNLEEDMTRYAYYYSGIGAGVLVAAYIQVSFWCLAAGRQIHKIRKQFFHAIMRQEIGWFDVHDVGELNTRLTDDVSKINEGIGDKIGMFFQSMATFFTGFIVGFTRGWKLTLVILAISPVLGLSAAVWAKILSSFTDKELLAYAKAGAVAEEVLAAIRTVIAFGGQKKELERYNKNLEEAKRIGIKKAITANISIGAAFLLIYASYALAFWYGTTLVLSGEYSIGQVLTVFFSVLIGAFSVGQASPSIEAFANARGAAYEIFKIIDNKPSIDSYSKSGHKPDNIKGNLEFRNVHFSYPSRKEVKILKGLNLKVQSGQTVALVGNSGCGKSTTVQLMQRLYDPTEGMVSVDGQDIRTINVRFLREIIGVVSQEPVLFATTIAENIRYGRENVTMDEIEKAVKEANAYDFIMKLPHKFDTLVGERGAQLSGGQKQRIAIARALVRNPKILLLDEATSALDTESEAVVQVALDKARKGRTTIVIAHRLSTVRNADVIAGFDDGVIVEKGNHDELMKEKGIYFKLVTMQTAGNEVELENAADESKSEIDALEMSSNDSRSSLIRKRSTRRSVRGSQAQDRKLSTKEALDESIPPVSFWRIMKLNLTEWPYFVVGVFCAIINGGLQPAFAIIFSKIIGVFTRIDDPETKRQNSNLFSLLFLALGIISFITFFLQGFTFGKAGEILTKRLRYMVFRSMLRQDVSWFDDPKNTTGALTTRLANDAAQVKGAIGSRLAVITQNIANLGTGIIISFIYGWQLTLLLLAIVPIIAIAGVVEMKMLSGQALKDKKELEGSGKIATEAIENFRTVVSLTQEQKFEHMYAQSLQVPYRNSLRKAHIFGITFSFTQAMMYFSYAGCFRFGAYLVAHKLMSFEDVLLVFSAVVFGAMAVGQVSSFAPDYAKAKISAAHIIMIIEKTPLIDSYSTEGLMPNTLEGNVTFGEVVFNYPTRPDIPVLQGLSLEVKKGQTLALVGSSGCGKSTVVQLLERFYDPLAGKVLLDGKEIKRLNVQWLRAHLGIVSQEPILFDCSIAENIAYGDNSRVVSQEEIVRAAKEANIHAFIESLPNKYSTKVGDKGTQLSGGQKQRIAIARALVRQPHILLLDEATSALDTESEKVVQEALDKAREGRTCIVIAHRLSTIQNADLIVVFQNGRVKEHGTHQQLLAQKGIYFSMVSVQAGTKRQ
ABCG2 inh: blocks JC-1 efflux by human ABCG2 transporter. Q9UNQ0. IgMXP3 cells, flow cytometry. inhibition, % at 6.6 µM. 190,000 compounds, 0.1% hits;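 active means inhibition above 80%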
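Measure – % inhibition of efflux relative to nicardipine and DMSO · Test system – ABCG2 IgMXP3 and barcoded ABCB1 CCRF-Adr cell mix · Control set – nicardipine as high control, DMSO as low control · Compound – one concentration, 6.6 µM final · Signal – flow cytometry of retained JC-1 fluorescence · Timing – 10 min exposure at 25 °C with rotation, no wash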
Large screens that a line does not name were inactive.

Cc1cc(C(=O)Nc2nc(-c3ccccn3)cs2)ccc1[N+](=O)[O-]	WT yeast gro inh 62.5
Cc1cccc(NC(=O)CSc2nnc(-c3ccncc3)n2CC2CCCO2)c1 (configuration not stated)	none (no result: WT yeast gro inh, ABCB1 inh, ABCG2 inh)
C=CCc1c(C)c(C#N)c2nc3ccccc3n2c1NCCN(C)C	WT yeast gro inh 70
O=C(CN1c2ccccc2S(=O)(=O)c2ccccc21)NCc1ccc(F)cc1	none (no result: WT yeast gro inh, ABCB1 inh, ABCG2 inh)
CSc1ccc(/C=C/C(=O)N2CCN(c3ccccn3)CC2)cc1	none (no result: WT yeast gro inh, ABCB1 inh, ABCG2 inh)
CCCCNC(=O)/C=C/c1ccc(S(=O)(=O)Nc2ccc(OC)cc2)cc1	none
COc1ccc(-n2c(SCC(=O)Nc3cc(C)on3)nc3ccccc3c2=O)cc1Cl	MEKK2mut PB1 HTS 83 (no result: MEKK2wt PB1 HTS)
CCOc1ccc(N(CC(=O)Nc2c(C)n(C)n(-c3ccccc3)c2=O)S(=O)(=O)c2ccc(F)cc2)cc1	none (no result: WT yeast gro inh, ABCB1 inh, ABCG2 inh)
COc1cc(C(=O)Nc2cc(Cl)ccc2C)c(-n2cnnn2)cc1OC	none
CC(C)C(=O)N1CCN(c2ccc(NC(=O)c3ccc([N+](=O)[O-])o3)cc2Cl)CC1	WT yeast gro inh 94
COc1ccc(CCNC(=O)c2cccc(NS(=O)(=O)c3ccccc3F)c2)cc1OC	none (no result: WT yeast gro inh, ABCB1 inh, ABCG2 inh)
Cn1c(CC(=O)Nc2ccccc2Cl)nnc1SCC(=O)NC1=NCCS1	none (no result: WT yeast gro inh, ABCB1 inh, ABCG2 inh)
CCOC(=O)c1cc2ccc3ccccc3c2s1	WT yeast gro inh 60
COc1ccc(NC(=O)C2C(c3ccccc3)C2(Cl)Cl)c(OC)c1 (configuration not stated)	none (no result: WT yeast gro inh, ABCB1 inh, ABCG2 inh)
CCC1CSC(Nc2ccc(C(=O)/C=C/c3ccc(Br)cc3)cc2)=N1 (configuration not stated)	none
CCn1cc(C(=O)N2CCc3ccccc32)c(=O)c2cc(S(=O)(=O)N(C)C3CCCCC3)ccc21	WT yeast gro inh 83.3
COC(=O)C1C(=O)NCC1c1ccccc1 (configuration not stated)	WT yeast gro inh 93.8 (no result: MEKK2mut PB1 HTS, MEKK3 PB1 HTS, MEKK2wt PB1 HTS)
O=C(NCCc1ccccn1)C1CCCN1S(=O)(=O)c1ccc(Cl)cc1 (configuration not stated)	none (no result: WT yeast gro inh, ABCB1 inh, ABCG2 inh)
S=c1[nH]nc(COc2ccc(Cl)cc2)n1C1CCCCC1	none
Cc1onc(-c2c(F)cccc2Cl)c1C(=O)N(Cc1ccccc1)C(C)C	none (no result: WT yeast gro inh, ABCB1 inh, ABCG2 inh)
CN(c1ccc(C(=O)Nc2ccc(CC#N)cc2)cc1)S(C)(=O)=O	none
CC1=CC2=NC(=O)/C(=C\c3cccn3CCOc3cccc(C)c3)C(=N)N2O1	none
CC(=O)NC(Cc1ccc(F)cc1)C(=O)N1CCN(C(=O)NCc2ccccc2)CC1 (configuration not stated)	none
CC(C)OC(=O)C(=O)NNc1ccccc1	WT yeast gro inh 72.2
CCCC12CN3CCN(CC(C3)/C1=N\NC(=O)c1ccc(C(C)(C)C)cc1)C2	WT yeast gro inh 98
O=C(CCn1c(=O)oc2ccccc21)Nc1cccc(Br)c1	none (no result: WT yeast gro inh, ABCB1 inh, ABCG2 inh)
COC(=O)[C@@H]1CC[C@H](C)[C@@H](c2ccc(C)cc2)N1C(=O)c1ccc(/C=N/O[C@@H](C)CN2CCCCc3nc(C)c(C)cc32)cc1	WT yeast gro inh 75
O=C(C1CCCCC1)N(Cc1ccccc1)c1ccccn1	WT yeast gro inh 84.1 (no result: MEKK2mut PB1 HTS, MEKK3 PB1 HTS, MEKK2wt PB1 HTS)
S=C(NC1CCCCC1)N1CCN(c2ccccn2)CC1	none
O=C(Nc1c(-c2ccccc2)nc2sccn12)c1ccccc1	none
Cc1ccc(CSc2nc3c(c(N(C)C)n2)CCCC3)cc1	WT yeast gro inh 78
CC(C)c1onc(C(=O)NC(C)c2ccccc2)c1[N+](=O)[O-] (configuration not stated)	none
C/C(CCc1ccc2c(c1)OCO2)=N\NC(=S)NC(C)C	WT yeast gro inh 59.1
CN=c1scc(-c2cccs2)n1/N=C/c1ccccc1O	WT yeast gro inh 62
CCC(=O)N1CCN(c2cc(C)ccc2C)CC1	none
CC/C(=C(/CC)c1ccc(O)cc1)c1ccc(O)cc1	WT yeast gro inh 76.0
N/C(Cc1ccc(Cl)cc1Cl)=N\OC(=O)c1ccccc1F	WT yeast gro inh 97.1
COc1ccc(CS(=O)(=O)/C(Cl)=C(/Cl)C(=O)Nc2ccc(OC)nc2)cc1	WT yeast gro inh 63
CN(C[C@@H](CC1CCCCC1)N(C[C@H](Cc1ccccc1)N(CCc1ccccc1)N=O)N=O)N=O	none
Nc1ccccc1Nc1cc(-c2cccc(Cl)c2)nn1-c1ccccc1	WT yeast gro inh 75
CCOc1ccc2nc(N(CCN(C)C)C(=O)c3cc4ccccc4cc3OC)sc2c1	MEKK2wt PB1 HTS 137 (no result: WT yeast gro inh, ABCB1 inh, ABCG2 inh)
CCCc1ccc2c(N)c(C#N)sc2n1	none (no result: ABCB1 inh, ABCG2 inh)
C#CCOCCOCCOCCNc1nc(N2CCN(C(=O)[C@H](CCC(=O)O)n3cc(C(N)CC(C)C)nn3)CC2)nc(N2CCN(C(=O)[C@H](Cc3ccc(O)cc3)n3cc(C(N)CC(C)C)nn3)CC2)n1 (some centres not stated)	none
S=c1nc(-c2ccccc2)oc2c1CCCC2	none (no result: MEKK2mut PB1 HTS, MEKK3 PB1 HTS, MEKK2wt PB1 HTS)
Cc1nc2c(-c3ccccc3)c(C)nn2c(N)c1-c1ccccc1	WT yeast gro inh 73.6
Cc1ccc(C(C(=O)NCC2CCCO2)N(Cc2ccccc2)C(=O)c2ccc(-c3ccccc3)[nH]2)o1 (configuration not stated)	WT yeast gro inh 69
CC(C)C(c1nnnn1C1CCCC1)N1c2ccccc2CC1C (configuration not stated)	WT yeast gro inh 64
S=C(NCCc1ccccc1)NCCc1ccccc1	WT yeast gro inh 62
CCCC(=O)N1CCN(c2ccc(NC(=O)c3ccc([N+](=O)[O-])o3)cc2Cl)CC1	WT yeast gro inh 86
S=C(NCCCc1ccccc1)Nc1ccccc1Cl	WT yeast gro inh 68
COc1ccc2c(c1)C(=O)N(c1ccccc1C)C(=O)C2(C)C	none
Cc1ccc(N(C(=O)CS(=O)CC(=O)Nc2ccc(F)cc2)C(C)C(=O)NC(C)(C)C)cc1 (configuration not stated)	none (no result: WT yeast gro inh, ABCB1 inh, ABCG2 inh)
Cc1cccc(OCc2n[nH]c(=S)n2C2CCCCC2)c1	WT yeast gro inh 67
Cc1cc(Cl)ccc1OCC(=O)Nc1nc(-c2cccnc2)cs1	none (no result: WT yeast gro inh, ABCB1 inh, ABCG2 inh)
COc1cccc(-c2nc(-c3ccccn3)no2)c1	WT yeast gro inh 79
Cc1ccc(/C=C/C(=O)Nc2sc(C)c(C)c2C(=O)OC(C)C)o1	none
COc1ccc(N2CCN(C(=O)Cn3cnc4c(cnn4-c4ccccc4)c3=O)CC2)cc1	none
Nc1ccccc1C(=O)N/N=C1\C2CN3CCN(C2)CC1(c1ccccc1)C3	none
Cc1c(Cl)cccc1NC(=S)NCCc1ccc(C(F)(F)F)cc1	WT yeast gro inh 81
CN=c1scc(-c2ccccc2Br)n1/N=C/c1ccc[nH]1	WT yeast gro inh 72.6

Source: PubChem
